According to ChEMBL document CHEMBL1139934, “Synthesis and biological activity of imidazopyridine anticoccidial agents: part I” (Eur J Med Chem, 2007):

Columns and labels:
Eimeria tenella [1] = experiment: Anticococcidal activity against Eimeria tenella in Chick assessed as reduction in oocyte at 25 ppm relative to control; assay type: functional; parameters: scale not given: the % may be the effect or the level left
Summary of the method: (§1)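 Expanded Mini-Assay Coccidiosis (ExMAC) in chickens infected with E. tenella, E. acervulina, E. mitis and E. maxima. Compound given in the feed at the stated ppm. Efficacy for each species is scored 0 to 4 from the percent oocyst reduction relative to an untreated control. Where a compound was tested more than once, all values are reported.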

Eimeria maxima [2] = experiment: Anticococcidal activity against Eimeria maxima in Chick assessed as reduction in oocyte at 3.13 ppm relative to control; assay type: functional; parameters: scale not given: the % may be the effect or the level left; summary of the method: as §1
[3] = target: cGMP-dependent protein kinase (Eimeria tenella, UniProt Q8MMZ8); experiment: Inhibition of Eimeria tenella cGMP-dependent protein kinase by Ten_K assay
Sequence of cGMP-dependent protein kinase (Q8MMZ8 whole entry): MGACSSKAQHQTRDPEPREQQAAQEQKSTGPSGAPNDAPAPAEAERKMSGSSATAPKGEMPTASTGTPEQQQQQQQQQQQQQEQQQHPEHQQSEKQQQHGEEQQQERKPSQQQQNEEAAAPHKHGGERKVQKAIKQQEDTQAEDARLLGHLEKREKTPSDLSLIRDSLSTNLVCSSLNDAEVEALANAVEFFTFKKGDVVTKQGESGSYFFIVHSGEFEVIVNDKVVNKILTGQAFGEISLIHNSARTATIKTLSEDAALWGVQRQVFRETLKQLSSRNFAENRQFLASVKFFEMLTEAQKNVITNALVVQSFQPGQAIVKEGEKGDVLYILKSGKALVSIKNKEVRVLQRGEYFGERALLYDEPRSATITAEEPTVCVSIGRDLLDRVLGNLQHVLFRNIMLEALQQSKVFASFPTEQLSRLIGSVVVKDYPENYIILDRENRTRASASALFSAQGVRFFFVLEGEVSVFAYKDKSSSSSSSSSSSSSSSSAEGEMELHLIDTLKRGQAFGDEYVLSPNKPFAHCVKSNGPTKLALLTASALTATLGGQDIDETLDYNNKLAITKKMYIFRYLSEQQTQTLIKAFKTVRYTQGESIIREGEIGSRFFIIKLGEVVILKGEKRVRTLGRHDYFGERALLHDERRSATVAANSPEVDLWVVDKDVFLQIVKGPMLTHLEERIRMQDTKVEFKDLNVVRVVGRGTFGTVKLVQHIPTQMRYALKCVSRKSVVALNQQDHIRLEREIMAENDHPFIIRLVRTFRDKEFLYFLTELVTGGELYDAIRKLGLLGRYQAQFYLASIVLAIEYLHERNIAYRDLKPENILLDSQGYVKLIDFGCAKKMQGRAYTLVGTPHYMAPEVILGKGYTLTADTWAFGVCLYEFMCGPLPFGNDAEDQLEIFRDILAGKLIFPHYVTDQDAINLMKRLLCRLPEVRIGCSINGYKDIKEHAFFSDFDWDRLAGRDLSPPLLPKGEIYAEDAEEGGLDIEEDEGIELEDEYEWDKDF
Summary of the method: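 Ten_K (Tenella Kinase) assay measuring inhibition of E. tenella PKG enzyme activity. Result expressed as the concentration giving 50% inhibition (IC50, nM). Where a compound was tested more than once, all values are reported.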

Eimeria tenella [4] = experiment: Anticococcidal activity against Eimeria tenella in Chick assessed as reduction in oocyte at 12.5 ppm relative to control; assay type: functional; parameters: scale not given: the % may be the effect or the level left; summary of the method: as §1
Eimeria tenella [5] = experiment: Anticococcidal activity against Eimeria tenella in Chick assessed as reduction in oocyte at 6.25 ppm relative to control; assay type: functional; parameters: scale not given: the % may be the effect or the level left; summary of the method: as §1
Eimeria tenella [6] = experiment: Anticococcidal activity against Eimeria tenella in Chick assessed as reduction in oocyte at 3.13 ppm relative to control; assay type: functional; parameters: scale not given: the % may be the effect or the level left; summary of the method: as §1
Eimeria acervulina [7] = experiment: Anticococcidal activity against Eimeria acervulina in Chick assessed as reduction in oocyte at 25 ppm relative to control; assay type: functional; parameters: scale not given: the % may be the effect or the level left; summary of the method: as §1
Eimeria acervulina [8] = experiment: Anticococcidal activity against Eimeria acervulina in Chick assessed as reduction in oocyte at 12.5 ppm relative to control; assay type: functional; parameters: scale not given: the % may be the effect or the level left; summary of the method: as §1
Eimeria acervulina [9] = experiment: Anticococcidal activity against Eimeria acervulina in Chick assessed as reduction in oocyte at 6.25 ppm relative to control; assay type: functional; parameters: scale not given: the % may be the effect or the level left; summary of the method: as §1
Eimeria acervulina [10] = experiment: Anticococcidal activity against Eimeria acervulina in Chick assessed as reduction in oocyte at 3.13 ppm relative to control; assay type: functional; parameters: scale not given: the % may be the effect or the level left; summary of the method: as §1
Eimeria mitis [11] = experiment: Anticococcidal activity against Eimeria mitis in Chick assessed as reduction in oocyte at 25 ppm relative to control; assay type: functional; parameters: scale not given: the % may be the effect or the level left; summary of the method: as §1
Eimeria maxima [12] = experiment: Anticococcidal activity against Eimeria maxima in Chick assessed as reduction in oocyte at 25 ppm relative to control; assay type: functional; parameters: scale not given: the % may be the effect or the level left; summary of the method: as §1
Eimeria maxima [13] = experiment: Anticococcidal activity against Eimeria maxima in Chick assessed as reduction in oocyte at 12.5 ppm relative to control; assay type: functional; parameters: scale not given: the % may be the effect or the level left; summary of the method: as §1
Eimeria maxima [14] = experiment: Anticococcidal activity against Eimeria maxima in Chick assessed as reduction in oocyte at 6.25 ppm relative to control; assay type: functional; parameters: scale not given: the % may be the effect or the level left; summary of the method: as §1
Eimeria mitis [15] = experiment: Anticococcidal activity against Eimeria mitis in Chick assessed as reduction in oocyte at 12.5 ppm relative to control; assay type: functional; parameters: scale not given: the % may be the effect or the level left; summary of the method: as §1
Eimeria mitis [16] = experiment: Anticococcidal activity against Eimeria mitis in Chick assessed as reduction in oocyte at 6.25 ppm relative to control; assay type: functional; parameters: scale not given: the % may be the effect or the level left; summary of the method: as §1
Eimeria mitis [17] = experiment: Anticococcidal activity against Eimeria mitis in Chick assessed as reduction in oocyte at 3.13 ppm relative to control; assay type: functional; parameters: scale not given: the % may be the effect or the level left; summary of the method: as §1
[18] = target: cGMP-dependent protein kinase (Eimeria tenella) (UniProt Q8MMZ8); experiment: Inhibition of Eimeria tenella cGMP-dependent protein kinase at 100 nM by Ten_K assay
Sequence of cGMP-dependent protein kinase (Eimeria tenella) (Q8MMZ8 2-1003 limits assumed): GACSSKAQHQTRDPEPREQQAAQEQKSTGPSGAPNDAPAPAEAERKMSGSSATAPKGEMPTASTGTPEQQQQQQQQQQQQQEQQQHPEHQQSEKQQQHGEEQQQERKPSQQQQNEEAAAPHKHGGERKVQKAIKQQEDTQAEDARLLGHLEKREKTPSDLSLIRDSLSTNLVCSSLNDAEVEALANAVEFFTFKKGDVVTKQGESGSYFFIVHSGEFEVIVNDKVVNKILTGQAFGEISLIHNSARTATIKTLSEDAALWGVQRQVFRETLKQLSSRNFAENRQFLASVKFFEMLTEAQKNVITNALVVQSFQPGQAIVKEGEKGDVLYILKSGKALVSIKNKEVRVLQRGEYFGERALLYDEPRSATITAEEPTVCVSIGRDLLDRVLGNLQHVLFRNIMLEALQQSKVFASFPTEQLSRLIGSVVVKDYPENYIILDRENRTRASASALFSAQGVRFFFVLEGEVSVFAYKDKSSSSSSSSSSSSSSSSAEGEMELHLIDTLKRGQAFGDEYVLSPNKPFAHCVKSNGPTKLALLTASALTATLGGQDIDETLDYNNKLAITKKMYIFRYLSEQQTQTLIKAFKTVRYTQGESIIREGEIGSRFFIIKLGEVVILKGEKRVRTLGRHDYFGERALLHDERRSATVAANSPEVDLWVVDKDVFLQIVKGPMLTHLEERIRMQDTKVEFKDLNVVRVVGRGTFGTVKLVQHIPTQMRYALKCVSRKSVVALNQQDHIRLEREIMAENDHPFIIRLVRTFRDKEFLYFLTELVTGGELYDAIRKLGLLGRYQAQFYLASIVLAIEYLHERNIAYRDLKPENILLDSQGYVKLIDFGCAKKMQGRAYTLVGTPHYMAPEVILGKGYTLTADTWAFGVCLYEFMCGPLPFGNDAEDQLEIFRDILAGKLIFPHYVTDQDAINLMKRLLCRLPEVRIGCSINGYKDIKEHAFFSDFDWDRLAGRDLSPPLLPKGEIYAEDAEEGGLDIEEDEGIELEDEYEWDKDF

Eimeria tenella [19] = experiment: Anticococcidal activity against Eimeria tenella in Chick assessed as reduction in oocyte at 1.25 ppm relative to control; assay type: functional; parameters: scale not given: the % may be the effect or the level left; summary of the method: as §1
Eimeria acervulina [20] = experiment: Anticococcidal activity against Eimeria acervulina in Chick assessed as reduction in oocyte at 1.25 ppm relative to control; assay type: functional; parameters: scale not given: the % may be the effect or the level left; summary of the method: as §1
Eimeria mitis [21] = experiment: Anticococcidal activity against Eimeria mitis in Chick assessed as reduction in oocyte at 1.25 ppm relative to control; assay type: functional; parameters: scale not given: the % may be the effect or the level left; summary of the method: as §1
Eimeria maxima [22] = experiment: Anticococcidal activity against Eimeria maxima in Chick assessed as reduction in oocyte at 1.25 ppm relative to control; assay type: functional; parameters: scale not given: the % may be the effect or the level left; summary of the method: as §1
Eimeria tenella [23] = experiment: Anticococcidal activity against Eimeria tenella in Chick assessed as reduction in oocyte at 50 ppm relative to control; assay type: functional; parameters: scale not given: the % may be the effect or the level left; summary of the method: as §1
Eimeria acervulina [24] = experiment: Anticococcidal activity against Eimeria acervulina in Chick assessed as reduction in oocyte at 50 ppm relative to control; assay type: functional; parameters: scale not given: the % may be the effect or the level left; summary of the method: as §1
Eimeria maxima [25] = experiment: Anticococcidal activity against Eimeria maxima in Chick assessed as reduction in oocyte at 50 ppm relative to control; assay type: functional; parameters: scale not given: the % may be the effect or the level left; summary of the method: as §1
Eimeria mitis [26] = experiment: Anticococcidal activity against Eimeria mitis in Chick assessed as reduction in oocyte at 50 ppm relative to control; assay type: functional; parameters: scale not given: the % may be the effect or the level left; summary of the method: as §1

| SMILES | IC50 [3] | Activity (Eimeria tenella [1]) | Activity (Eimeria tenella [4]) | Activity (Eimeria tenella [5]) | Activity (Eimeria acervulina [7]) | Activity (Eimeria acervulina [8]) | Activity (Eimeria acervulina [9]) | Activity (Eimeria mitis [11]) | Activity (Eimeria maxima [12]) | Activity (Eimeria maxima [13]) | Activity (Eimeria maxima [14]) | Activity (Eimeria mitis [15]) | Activity (Eimeria mitis [16]) | further results |
| --- | --- | --- | --- | --- | --- | --- | --- | --- | --- | --- | --- | --- | --- | --- |
| CN(C)Cc1ccn2c(-c3ccnc(N)n3)c(-c3c(F)cc(F)cc3F)nc2c1 | 0.52 nM | 80% | 80% | <50% | 80% | 80% | 50% | <50% | 100% | 80% | 50% | <50% | 50% | Activity (Eimeria maxima [2]): 80%; Activity (Eimeria tenella [6]): 50%; Activity (Eimeria acervulina [10]): <50%; Activity (Eimeria mitis [17]): 50% |
| CN(C)Cc1ccn2c(-c3ccnc(NS(=O)(=O)Cc4ccccc4)n3)c(-c3ccc(F)cc3)nc2c1 |  | <50% |  |  | <50% |  |  | <50% | <50% |  |  |  |  | inhibition [18]: 40% |
| CN(C)Cc1ccn2c(-c3nc(N)ncc3F)c(-c3ccc(F)cc3)nc2c1 | 0.23 nM | 80% |  | 80% | 100% |  | 50% | 50% | 100% |  | <50% |  | <50% | Activity (Eimeria tenella [19]): 80%; Activity (Eimeria acervulina [20]): 100%; Activity (Eimeria mitis [21]): <50%; Activity (Eimeria maxima [22]): <50% |
| Cc1cnc(N)nc1-c1c(-c2ccc(F)cc2)nc2cc(CN(C)C)ccn12 | 0.23 nM | 80% | 80% | <50% | 80% | <50% | <50% | 80% | 80% | 80% | 80% | 80% | <50% |  |

Second part, led by results:

| IC50 [3] | SMILES | Activity (Eimeria tenella [1]) | Activity (Eimeria tenella [4]) | Activity (Eimeria tenella [5]) | Activity (Eimeria acervulina [7]) | Activity (Eimeria acervulina [8]) | Activity (Eimeria acervulina [9]) | Activity (Eimeria mitis [11]) | Activity (Eimeria maxima [12]) | Activity (Eimeria maxima [13]) | Activity (Eimeria maxima [14]) | Activity (Eimeria mitis [15]) | Activity (Eimeria mitis [16]) | further results |
| --- | --- | --- | --- | --- | --- | --- | --- | --- | --- | --- | --- | --- | --- | --- |
| 2.14 nM | CCCCNc1nccc(-c2c(-c3ccc(F)cc3)nc3cc(CN(C)C)ccn23)n1 |  |  |  |  |  |  |  |  |  |  |  |  | Activity (Eimeria tenella [23]): <50%; Activity (Eimeria acervulina [24]): <50%; Activity (Eimeria maxima [25]): <50%; Activity (Eimeria mitis [26]): <50% |
| 0.3 nM | CN(C)Cc1ccn2c(-c3ccnc(NCCO)n3)c(-c3ccc(F)cc3)nc2c1 | 80% | 50% | <50% | 80% | <50% | <50% | 80% | 80% | 80% | 50% | <50% | <50% |  |
